Source: article PMC5873441 (Diabetes, Obesity & Metabolism, 2018)
Where two headings read alike, the source gives them in different places.

Assays:
[1] = type: in vivo, human
How it was run: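 Adults with normal hepatic function or mild, moderate or severe impairment (Child–Pugh), matched for age, sex and weight, each got one 0.5 mg s.c. thigh injection by pen. Plasma was sampled from pre-dose to 840 h and stored at −20°C. Proteins were precipitated, then LC‐MS/MS (0.729–60.8 nmol/L, analogue internal standard). AUC by non-compartmental methods; CL/F = dose/AUC0‐∞. Group ratios vs normal, with 90% CI.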

[2] = cited from earlier work
[3] = Safety and tolerability of a single 0.5 mg dose; type: in vivo, human; details: single s.c. 0.5 mg
How it was run: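 After one 0.5 mg s.c. thigh dose, participants stayed in-house ≥5 days, then had visits on days 7, 8, 15, 22 and 29 and follow-up on day 36. Monitoring covered adverse events, hypoglycaemic episodes, haematology, biochemistry (amylase, lipase), coagulation, calcitonin, urinalysis, vital signs, physical examination, ECG and fasting plasma glucose.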

plasma protein (albumin) = type: in vitro ADME, human; details: surface plasmon resonance, in vitro on blood samples taken prior to dosing; across all hepatic function groups
[4] = human, single s.c. 0.5 mg, mild hepatic impairment, n = 8

AUC0‐last, ER (90% CI) vs no impairment ([1]; estimated ratio mild impairment/no impairment): 0.96 (0.76, 1.20)
Cmax, ER (90% CI) vs no impairment ([1]; estimated ratio mild impairment/normal function): 0.99 (0.80, 1.23)
AUC0‐∞, ER (90% CI) vs no impairment ([1]; estimated ratio mild impairment/normal function, single s.c. 0.5 mg): 0.95 (0.77, 1.16)
AUC0‐last, ER (90% CI) vs no impairment ([1]; estimated ratio moderate impairment/no impairment): 1.03 (0.92, 1.15)
Cmax, ER (90% CI) vs no impairment ([1]; estimated ratio moderate impairment/normal function): 1.02 (0.88, 1.18)
AUC0‐∞, ER (90% CI) vs no impairment ([1]; estimated ratio moderate impairment/normal function, single s.c. 0.5 mg): 1.02 (0.93, 1.12)
AUC0‐last, ER (90% CI) vs no impairment ([1]; estimated ratio severe impairment/no impairment): 0.93 (0.77, 1.13)
Cmax, ER (90% CI) vs no impairment ([1]; estimated ratio severe impairment/normal function): 1.15 (0.89, 1.48)
AUC0‐∞, ER (90% CI) vs no impairment ([1]; estimated ratio severe impairment/normal function, single s.c. 0.5 mg): 0.97 (0.84, 1.12)
AUC0‐last, estimated mean ([1]; human, single s.c. 0.5 mg, plasma LC-MS/MS, no hepatic impairment, n = 18): 2731 nmol^×h/L
AUC0‐last, estimated mean [1, 4]: 2621 nmol^×h/L
Tmax, median [1, 4]: 65.9 h
AUC0‐last, estimated mean ([1]; human, single s.c. 0.5 mg, moderate hepatic impairment, n = 10): 2807 nmol^×h/L
AUC0‐last, estimated mean ([1]; human, single s.c. 0.5 mg, severe hepatic impairment, n = 7): 2539 nmol^×h/L
CL/F, geometric mean (CV) ([1]; total apparent clearance, CV in %, severe hepatic impairment, n = 7): 0.043 (10.0) L/h
median fraction of unbound semaglutide (plasma protein (albumin)): < 1%
Structure (SMILES): CC[C@H](C)[C@H](NC(=O)[C@H](Cc1ccccc1)NC(=O)[C@H](CCC(=O)O)NC(=O)[C@H](CCCCNC(=O)COCCOCCNC(=O)COCCOCCNC(=O)CC[C@H](NC(=O)CCCCCCCCCCCCCCCCC(=O)O)C(=O)O)NC(=O)[C@H](C)NC(=O)[C@H](C)NC(=O)[C@H](CCC(N)=O)NC(=O)CNC(=O)[C@H](CCC(=O)O)NC(=O)[C@H](CC(C)C)NC(=O)[C@H](Cc1ccc(O)cc1)NC(=O)[C@H](CO)NC(=O)[C@H](CO)NC(=O)[C@@H](NC(=O)[C@H](CC(=O)O)NC(=O)[C@H](CO)NC(=O)[C@@H](NC(=O)[C@H](Cc1ccccc1)NC(=O)[C@@H](NC(=O)CNC(=O)[C@H](CCC(=O)O)NC(=O)C(C)(C)NC(=O)[C@@H](N)Cc1cnc[nH]1)[C@@H](C)O)[C@@H](C)O)C(C)C)C(=O)N[C@@H](C)C(=O)N[C@@H](Cc1c[nH]c2ccccc12)C(=O)N[C@@H](CC(C)C)C(=O)N[C@H](C(=O)N[C@@H](CCCNC(=N)N)C(=O)NCC(=O)N[C@@H](CCCNC(=N)N)C(=O)NCC(=O)O)C(C)C [semaglutide]
exposure in people with renal impairment vs normal renal function ([2]; after adjusting for specific baseline characteristics): comparable
administered dose excreted in urine as intact semaglutide ([2]; human, radioactive‐labelled compound): 3.1%
serious adverse events or events leading to participant withdrawal ([3]; all groups): No serious adverse events
severe hypoglycaemic episodes ([3]; all groups): No severe hypoglycaemic episodes
changes in vital signs, clinical laboratory assessments, physical examination or ECG ([3]; normal or impaired hepatic function): No clinically relevant changes
